# Reference: ChEMBL document CHEMBL1770116, “Glycoglycerolipid analogues inhibit PKC translocation to the plasma membrane and downstream signaling pathways in PMA-treated fibroblasts and human glioblastoma cells, U87MG” (Eur J Med Chem, 2011)
# The source made the active and inactive calls. No cut-off for these calls is given here.
# How the values were obtained:
# [1] = target: T1, Protein kinase C (PKC) (Homo sapiens) (UniProt O94806+P41743+P17252+P05129+Q05655+P05771+Q05513+Q02156+P24723+Q15139+Q04759); assay: Inhibition of PKC activation in PMA-treated human fibroblasts assessed as inhibition of translocation to plasma membrane at 0.2 uM pretreated for 1 hr followed by 15 mins challenged with PMA by Western blot/densitometric analysis
# Outline: (§1)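 Primary human dermal fibroblasts in 10% FBS DMEM, pretreated 1 h at 37 °C with compound (ethanol vehicle, 0.2–2 range), then 100 nM PMA for 15 min. Controls received 0.005% ethanol ± PMA. 10 µg membrane protein on 10% SDS-PAGE/PVDF, probed with anti-PKC; densitometry. IC50 derived from the inhibition curve.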
# [2] = target: T1, Protein kinase C (PKC) (Homo sapiens); assay: Inhibition of PKC activation in PMA-treated human fibroblasts assessed as inhibition of translocation to plasma membrane at 2 uM pretreated for 1 hr followed by 15 mins challenged with PMA by Western blot/densitometric analysis; outline: as §1
# Protein kinase C (PKC) = assay: Inhibition of PKC activation in PMA-treated human fibroblasts assessed as inhibition of translocation to plasma membrane cells pretreated for 1 hr followed by 15 mins challenged with PMA by Western blot/densitometric analysis; outline: as §1
# [3] = Suppression of PKC delta mRNA expression in PMA-treated human fibroblasts at 2 uM pretreated for 1 hr followed by 15 mins challenged with PMA by RT-PCR analysis; assay type: functional, cell-based; conditions: Fibroblast
# Outline: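 Fibroblasts pretreated 1 h, then 100 nM PMA for 15 min. RNA taken for real-time PCR of PKCα and PKCδ with SYBR Green and 0.2 µM primers. Cycling: 95 °C for 3 min, then 40 cycles of 95 °C 10 s / 58 °C 30 s; specificity checked by melting curve. Means ± S.D. of four experiments, Student's t-test.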
# [4] = target: T1, Protein kinase C (PKC) (Homo sapiens); assay: Inhibition of PKC activation in PMA-treated human fibroblasts assessed as decrease in Raf phosphorylation at 2 uM pretreated for 1 hr followed by 15 mins challenged with PMA by Western blot/densitometric analysis
# Outline: (§2)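 Primary human dermal fibroblasts, 5 × 10^5 cells seeded in DMEM/10% FBS; after 24 h, compound (ethanol vehicle) in 10% FBS DMEM for 1 h at 37 °C, then 100 nM PMA for 15 min. Controls received 0.005% ethanol ± PMA. Cells sonicated; 25 µg total lysate run on 10% SDS-PAGE, blotted to PVDF and probed with phospho-specific antibodies; densitometry.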
# [5] = target: T1, Protein kinase C (PKC) (Homo sapiens); assay: Inhibition of PKC activation in PMA-treated human fibroblasts assessed as decrease in MEK phosphorylation at 2 uM pretreated for 1 hr followed by 15 mins challenged with PMA by Western blot/densitometric analysis; outline: as §2
# [6] = target: T1, Protein kinase C (PKC) (Homo sapiens); assay: Inhibition of PKC activation in PMA-treated human fibroblasts assessed as decrease in ERK1/2 phosphorylation at 2 uM pretreated for 1 hr followed by 15 mins challenged with PMA by Western blot/densitometric analysis; outline: as §2
# [7] = target: T1, Protein kinase C (PKC) (Homo sapiens); assay: Inhibition of PKC activation in PMA-treated human fibroblasts assessed as decrease in FAK phosphorylation at 2 uM pretreated for 1 hr followed by 15 mins challenged with PMA by Western blot/densitometric analysis; outline: as §2
# [8] = target: T1, Protein kinase C (PKC) (Homo sapiens); assay: Inhibition of PKC activation in human U87MG cells assessed as inhibition of translocation to plasma membrane at 2 uM after 24 hrs by Western blot/densitometric analysis; assay type: cell-based; conditions: U-87MG ATCC
# Outline: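 U87MG cells (4 × 10^5) cultured in DMEM high glucose/10% FBS, treated 24 h at 37 °C; controls received 0.005% ethanol. Means ± S.D. of three experiments, Student's t-test.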
# [9] = Antitumor activity against human U87MG cells assessed as reduction in [3H]thymidine incorporation at 2 uM after 24 hrs by beta counting; assay type: functional, U-87MG ATCC; design: scale not given: the % may be the effect or the level left
# Outline: (§3)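 [3H]thymidine incorporation in U87MG cells: 4 × 10^4 cells plated, treated 24 h or 48 h; […] [3H]thymidine added for final 4 h at 37 °C; radioactivity counted in trichloroacetic acid-insoluble material by β-counter. Means ± S.D. of four experiments.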
# [10] = Antitumor activity against human U87MG cells assessed as reduction in [3H]thymidine incorporation at 2 uM after 48 hrs by beta counting; assay type: functional, U-87MG ATCC; design: scale not given: the % may be the effect or the level left; outline: as §3
# U-87 MG [11] = assay: Inhibition of human U87MG cell migration at 2 uM pretreated for 48 hrs measured after 6 to 30 hrs of scratching by scratch migration assay relative to control; assay type: functional, cell-based; conditions: U-87MG ATCC
# Outline: (§4)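 U87MG cells (8 × 10^4) pretreated 48 h in 10% FBS DMEM, ethanol-only controls. Wound width photographed under phase contrast at 0, 6, 24 and 30 h post-scratch.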
# U-87 MG [12] = assay: Inhibition of human U87MG cell migration assessed as reduction in wound size at 2 uM pretreated for 48 hrs measured after 30 hrs of scratching by scratch migration assay relative to control; assay type: functional, U-87MG ATCC; outline: as §4
inhibition [1],inhibition [2],inhibition [8],Compound,other results
35%,64%,–,CCCCCC(=O)OC[C@H]1O[C@@H](OC(CO)CO)[C@H](O)[C@@H](O)[C@H]1O,–
38%,52%,–,O=C(CC1CCCCC1)OC[C@H]1O[C@@H](OC(CO)CO)[C@H](O)[C@@H](O)[C@H]1O,–
23%,99%,58%,CC(C)CC(=O)OC[C@H]1O[C@@H](OC(CO)CO)[C@H](O)[C@@H](O)[C@H]1O,IC50 (Protein kinase C (PKC)): 0.48 µM; Activity [3]: Active; inhibition [4]: Active; inhibition [5]: Active; inhibition [6]: Active; inhibition [7]: Active; Activity [9]: 25%; Activity [10]: 30%; inhibition (U-87 MG [11]): Active; inhibition at 2 µM (U-87 MG [12]): 16%

# Second part, the compound before the results:
Compound,inhibition [1],inhibition [2],inhibition [8],other results
OCC(CO)O[C@@H]1O[C@H](CO)[C@H](O)[C@H](O)[C@H]1O,27%,50%,–,–
CCCCCCCCCC(=O)OC[C@H]1O[C@@H](OC(CO)CO)[C@H](O)[C@@H](O)[C@H]1O,–,–,inactive,–
